What is called bioavailability is the share of a dose that reaches the circulation, judged against a reference dose that is usually intravenous. Higher therefore signals good availability. What is called clearance is the rate of elimination divided by the concentration. Usually Cmax stands for the highest concentration seen after dosing. In general, pIC50 refers to the IC50 on a negative log10 scale, so that one unit is a factor of ten. A word on the AUC(0-t): it is exposure summed from dosing to a finite time, without extrapolation to infinity. Low values mean low exposure, high ones high exposure. For orientation: half-life means the time needed for the level to fall by half in the phase considered. Low values mean fast loss, high ones slow loss.

We go through one molecule from ChEMBL document CHEMBL4610127, “Novel Autotaxin Inhibitor for the Treatment of Idiopathic Pulmonary Fibrosis: A Clinical Candidate Discovered Using DNA-Encoded Chemistry” (J Med Chem, 2020).

A short description of series [1]: Oral bioavailability in rat at 5 mg/kg. The series is classed as ADME, organism-based. Conditions: in vivo.
A further series has as its system Mus musculus. The series can be described thus: Anti-fibrotic activity in C57BL/6 mouse model of bleomycin-induced lung fibrosis assessed as reduction in lung fibrosis levels at 30 to 300 mg/kg, po BID for 21 days dosed 7 days after bleomycin treatment by trichrome staining based assay. It is filed as functional, organism-based. In a few lines:
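Therapeutic mode: oral BID dosing (30, 100, 300 mg/kg) began seven days after bleomycin. Mice killed 21 days after bleomycin; fibrosis quantitated by trichrome staining of lung tissue in a separate group from the hydroxyproline group. GLPG1690 at 30 and 100 mg/kg BID as control.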

Series [2] in a line: Time above IC90 in mouse at 30 mg/kg, po. The series is classed as ADME, organism-based. Conditions: in vivo.
Series [3] can be described thus: Clearance in mouse at 1 mg/kg, iv. Conditions: in vivo. The series is classed as ADME, organism-based.
Series [4] is described as follows: Cmax in rat at 5 mg/kg, po. The series is classed as ADME, organism-based. On the set-up: dose 5 mg/kg, route oral. Conditions: in vivo.
The nature of series [5]: Volume of distribution at steady state in rat at 1 mg/kg, iv. It is filed as ADME, organism-based. Conditions: in vivo, read-out: Vdss.
The nature of series [6]: Thermodynamic solubility in pH 7.4 buffer. Conditions: read-out: Therm_solubility. It is filed as physicochemical.
The target of the next series is Cytochrome P450 3A4 (Homo sapiens, UniProt P08684). The series can be described thus: Inhibition of CYP3A4 (unknown origin). It is filed as ADME.
Chain of Cytochrome P450 3A4 (P08684 whole entry): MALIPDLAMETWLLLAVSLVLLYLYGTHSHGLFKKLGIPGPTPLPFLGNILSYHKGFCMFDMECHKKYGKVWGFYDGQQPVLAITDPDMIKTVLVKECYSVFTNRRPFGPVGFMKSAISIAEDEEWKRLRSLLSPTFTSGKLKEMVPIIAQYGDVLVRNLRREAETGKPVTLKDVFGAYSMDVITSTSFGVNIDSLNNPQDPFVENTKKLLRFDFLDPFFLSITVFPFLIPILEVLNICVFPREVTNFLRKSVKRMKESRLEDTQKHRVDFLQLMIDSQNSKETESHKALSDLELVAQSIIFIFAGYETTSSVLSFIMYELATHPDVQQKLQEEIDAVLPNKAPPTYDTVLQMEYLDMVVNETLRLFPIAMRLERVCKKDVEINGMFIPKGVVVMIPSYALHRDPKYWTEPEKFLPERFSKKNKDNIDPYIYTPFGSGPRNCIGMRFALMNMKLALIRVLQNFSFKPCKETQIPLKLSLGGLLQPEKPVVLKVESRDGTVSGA
Series [7] is described as follows: Oral bioavailability in dog at 1 mg/kg. It is filed as ADME, organism-based, Canis lupus familiaris. Conditions: in vivo.
For series [8], the target named is Autotaxin (Mus musculus, UniProt Q9R1E6). In words: Inhibition of autotaxin in mouse plasma assessed as reduction in LPA (18:2) production incubated for 2 hrs LC-MS-/MS analysis. The series is classed as cell-free.
For series [9], the target named is T1, Autotaxin (Homo sapiens, UniProt Q13822). In words: Inhibition of C-terminal FLAG-tagged human autotaxin expressed in Freestyle 293 cells assessed as reduction in choline release from LPC 16:0 pre-incubated for 10 mins before LPC addition and measured after 1 hr by choline oxidase/HRP coupled assay. It is filed as cell-based.
Series [10] can be described thus: AUClast in dog at 1 mg/kg, po. It is filed as ADME, organism-based, Canis lupus familiaris. Also on record: dose 1 mg/kg, time 0 - last, route oral. Conditions: in vivo.
The nature of series [11]: Protein binding in human plasma. The series is classed as ADME, cell-free. Conditions: read-out: PPB (converted).
Series [12] in a line: Volume of distribution at steady state in mouse at 1 mg/kg, iv. It is filed as ADME, organism-based. Conditions: in vivo, read-out: Vdss.
For series [13], the target named is T1, Autotaxin. The series can be described thus: Inhibition of autotaxin in human plasma assessed as reduction in LPA (18:2) production incubated for 2 hrs LC-MS-/MS analysis. It is filed as cell-free.
Series [14] in a line: Half life in mouse at 1 mg/kg, iv. The series is classed as ADME, organism-based. Conditions: in vivo.
Another series addresses Autotaxin (Mus musculus) (UniProt Q9R1E6). The series can be described thus: Potency index, ratio of IC50 for GLPG1690 to IC50 for test compound for inhibition of autotaxin in mouse plasma assessed as reduction in LPA (18:2) production incubated for 2 hrs LC-MS-/MS analysis. It is filed as cell-free.
A short description of series [15]: Half life in rat liver microsomes. The series is classed as ADME, Microsome. A general note: Liver microsomes are vesicles of endoplasmic reticulum, rich in cytochrome P450 enzymes.
A short description of series [16]: AUClast in rat at 5 mg/kg, po. It is filed as ADME, organism-based. On the set-up: dose 5 mg/kg, route oral, time 0 - last. Conditions: in vivo.
For a further series, the target named is T2, Cytochrome P450 1A2 (Homo sapiens, UniProt P05177).
T2 sequence (P05177 whole entry): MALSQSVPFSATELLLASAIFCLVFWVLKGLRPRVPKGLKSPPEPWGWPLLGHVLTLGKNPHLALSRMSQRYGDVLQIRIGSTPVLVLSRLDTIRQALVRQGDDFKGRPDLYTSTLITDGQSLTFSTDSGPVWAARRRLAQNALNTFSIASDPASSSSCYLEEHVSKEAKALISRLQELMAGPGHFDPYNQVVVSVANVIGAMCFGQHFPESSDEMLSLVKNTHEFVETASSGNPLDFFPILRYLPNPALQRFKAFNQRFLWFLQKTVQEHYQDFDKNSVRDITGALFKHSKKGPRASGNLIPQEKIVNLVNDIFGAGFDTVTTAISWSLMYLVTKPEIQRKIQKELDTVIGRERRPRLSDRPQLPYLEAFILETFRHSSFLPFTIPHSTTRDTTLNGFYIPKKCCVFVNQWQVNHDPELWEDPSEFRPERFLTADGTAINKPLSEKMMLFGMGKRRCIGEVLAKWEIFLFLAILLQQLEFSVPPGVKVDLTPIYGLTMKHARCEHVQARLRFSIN
The series can be described thus: Inhibition of CYP1A2 (unknown origin). The series is classed as ADME.

In a further series the test system is Rattus norvegicus. The series can be described thus: Inhibition of LPA (20:4) production in rat at 0.1 to 30 mg/kg, po measured after 4 hrs by LC-MS/MS analysis. It is filed as functional, organism-based. An outline of the steps: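 Rats dosed orally across a dose range. LPA 20:4 and compound levels measured by LC-MS/MS in blood at 4 h post-dose. LPA 20:4 chosen because it is more abundant in rats. Average percent inhibition of LPA plotted against plasma compound level to derive IC50.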

pIC50: −log10 of the molar value. ≈ marks a conversion by molar mass, not a printed value. Bounds are passed on as bounds.

Consider `CC(C)[C@@H](NC(=O)c1cc(C(F)(F)F)ccc1F)C(=O)N1CCC2(CC1)C(=O)N(C)C(=O)N2c1ccc2[nH]ncc2c1`, for which the bioavailability in [1] is 24%; in series [7], 100%. Moreover, in the series with Mus musculus, the Activity entry was “Dose-dependent effect”. This molecule showed a Time in series [2] of 12 h. For the same molecule, in series [3], the clearance was 54 mL/min/kg. The molecule further displayed a maximum concentration (Cmax) in series [4] of 160 ng/mL. For the same molecule, the Vd in [5] worked out at 1.98 L/kg; in [12] it was 1.38 L/kg. Moreover, the solubility thermodynamic in series [6] was found to be 452 µM (≈ 266 µg/mL). Moreover, the negative-log IC50 (pIC50) was under 4.30 on Cytochrome P450 3A4; 8.15 at Autotaxin [8]; 7.26 on Autotaxin [9]; 7.85 on Autotaxin [13]; under 4.30 against Cytochrome P450 1A2; 8.19 with Rattus norvegicus. Further, the exposure AUC(0-t) in series [10] stood at 3080 ng·h/mL; in series [16], 518 ng·h/mL. For the same molecule, in series [11], the fraction unbound was 0.113. Further, the values for the half-life in series [14] and in [15] were 0.57 h and 4.62 h, respectively. Moreover, the Ratio IC50 on Autotaxin (Mus musculus) came to 60. For the same molecule, the inhibition result in the series on Rattus norvegicus is “Dose-dependent effect”.
